Laboratory results from PubChem BioAssay.
Results filed as inconclusive are left out.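 How the source made its calls, unless noted: active means viability increase at or above a cutoff of the median across tested compounds plus 3 SD (cut at about 8.5% in these data, passing the limit was not always enough); inconclusive means some gains above the cutoff, reason not given; inactive means the rest.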

What was measured:
[1] = S. cerevisiae growth inhibition in permissive medium (OD615), pilot counter-assay for S. cerevisiae lifespan shortening project, permissive growth control (AID 705;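 active means growth inhibition above 25% in both replicates, a cutoff set 3 SD above the mean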); details: OD615, 24 h, at 10 µM, hits give high values
Method in brief: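 assay system = Saccharomyces cerevisiae strain carrying genetically modified DeaD replicative-lifespan system | technique = absorbance (optical density) at 615 nm | buffer or medium = permissive raffinose/galactose medium | timing = cells pre-grown 4 h, then 24 h compound exposure, 30 °C humidified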

[2] = S. cerevisiae growth inhibition in restrictive medium, OD615, pilot screen, restrictive growth control, yeast lifespan reduction project (AID 706;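 active means growth inhibition above a set limit, 3 SD over mean compound inhibition, in both replicates, cut at about 43% in these data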;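 further: modified DeaD lifespan yeast strain shifted to restrictive glucose medium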); details: OD615, 48 h, at 10 µM, hits give high values
Method in brief: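 System: modified S. cerevisiae. Buffer or medium: CSMM-D glucose medium. Incubation: 4 h pre-growth plus 48 h compound exposure, 30 °C. Detection: absorbance (optical density) measured at 615 nm.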

[3] = doxorubicin toxicity protection in MRP-1 cells – H69AR cells, CellTiter-Glo, duplicate, MRP-1 activator project, pilot screen (AID 807); details: H69AR viability with doxorubicin, CellTiter-Glo luminescence; at 10 µM; hits give high values;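 further: compound pretreatment 18-22 h then 72 h combined with doxorubicin; 0% = doxorubicin alone and 100% = vehicle without doxorubicin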
[4] = viability of HCT116 without oncogenic beta-catenin – human colon tumor cells, pilot screen (AID 823;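 active means cell viability at or below a set limit in both duplicate runs, the limit being the all-compound median minus 4 SD, cut at about 23% in these data, passing the limit was not always enough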;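 further: 0% = wells killed by 20 µM Hyamine and 100% = untreated DMSO cell wells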); details: HCT116 beta-catenin knockout viability, CellTiter-Glo, 60 h; at 10 µM; hits give low values
[5] = viability of PTEN-null HCT116 cells – cell-based, HCT116 clonal line, CellTiter-Glo, pilot screen (AID 824;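 active means viability at or below 27.92% in each of two runs, the all-compound median minus 4 SD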;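 further: 0% = 20 µM Hyamine control and 100% = vehicle cell control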); details: HCT116 PTEN-deleted viability, 60 h, at 10 µM, hits give low values
[6] = RAM pathway blockade in budding yeast – dse1pr::URA3 reporter, 5-FOA selection, pilot screen (AID 869;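 active means inhibition over a set limit, the all-compound mean plus 3 SD, in both replicate runs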;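 further: 0% = DMSO wells with no growth and 100% = 10 µM 1-NA-PP1 with full growth; RAM network block rescues cells from 5-FOA so hits raise OD615 growth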); details: S. cerevisiae dse1pr::URA3 5-FOA growth, OD615, 2 d; at 10 µM; hits give high values; strain carries analog-sensitive mutant Cbk1 kinase
[7] = RAM signaling pathway blockade in yeast – S. cerevisiae, Pdr1DBD-CYC8 efflux-inhibited sensitized strain, primary screen (AID 1298;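 active means RAM network inhibition above 8.4% in each of two replicates, 3 SD over the compound average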;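 further: 0% = DMSO untreated cells without growth and 100% = 10 µM 1-NA-PP1 full growth; higher means more yeast growth rescued from 5-FOA killing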); details: S. cerevisiae cbk1-as DSE1-URA3 strain, 5-FOA growth OD615, 2 d; at 50 µM; hits give high values

COCc1cc(C)nc2sc3c(=O)n(Cc4ccco4)nnc3c12
inactive: growth inhibition [1] -8.08% | growth inhibition [2] -13.3% | viability increase [3] -1.93% | viability [4] 100% | viability [5] 90.7% | inhibition [6] 4.2% | RAM network inhibition [7] 4.8%

CC1=C(C(=O)OCc2ccccc2)C(c2ccc(N3CCOCC3)cc2)NC(=O)N1 (stereo not drawn)
inactive: growth inhibition [1] -6.21% | growth inhibition [2] -3.42% | viability increase [3] 0.5% | viability [4] 100% | viability [5] 98.9% | inhibition [6] 0.99% | RAM network inhibition [7] 4.42%

CC12C(=O)N(c3ccccn3)C(=O)C1C1C=CC2C1 (stereo not drawn)
inactive: growth inhibition [1] -13.3% | growth inhibition [2] -4.06% | viability increase [3] -0.78% | viability [4] 96.6% | viability [5] 92% | inhibition [6] 1.26% | RAM network inhibition [7] 1.11%

OC(CN1c2ccccc2Sc2ccccc21)Cn1nnc2ccccc21 (stereo not drawn)
inactive: growth inhibition [1] -4.44% | growth inhibition [2] -9.12% | viability increase [3] -6.85% | viability [4] 72% | viability [5] 66.2% | inhibition [6] 1.69% | RAM network inhibition [7] 10.2%

Cc1cc(C)c2c(=O)[nH]n(C3CCOC(C)(C)C3)c2n1 (stereo not drawn)
inactive: growth inhibition [1] -4.97% | growth inhibition [2] -0.145% | viability increase [3] -0.16% | viability [4] 107% | viability [5] 99.8% | inhibition [6] -0.37% | RAM network inhibition [7] 1.49%

O=c1oc(-c2cc3ccccc3o2)nc2sc3c(c12)CCCC3
inactive: growth inhibition [1] -10.5% | growth inhibition [2] -6.6% | viability increase [3] 3.77% | viability [4] 74.4% | viability [5] 56.9% | inhibition [6] 2.1% | RAM network inhibition [7] 4.52%

Cc1c(C(=O)Nc2ccc(F)cc2)oc2ccc(S(=O)(=O)N3CCCC3)cc12
inactive: growth inhibition [1] -14.8% | growth inhibition [2] -6.18% | viability increase [3] -2.04% | viability [4] 101% | viability [5] 96% | inhibition [6] 3.88% | RAM network inhibition [7] 3%

CC(NC(=O)c1ccco1)C(c1cccs1)N1CCOCC1 (stereo not drawn)
inactive: growth inhibition [1] -6.95% | growth inhibition [2] 7.38% | viability increase [3] -2.37% | viability [4] 101% | viability [5] 99.5% | inhibition [6] 0.88% | RAM network inhibition [7] 1.38%

CC(=O)Nc1ccc(S(=O)(=O)NC2=NCN(CCOC(=O)c3ccccc3)CN2)cc1
inactive: growth inhibition [1] -3.64% | growth inhibition [2] 5.12% | viability increase [3] -1.37% | viability [4] 92.7% | viability [5] 93.6% | inhibition [6] 1.29% | RAM network inhibition [7] 1.02%

Cn1c(C(=O)NC2CCCC2)cc2c(=O)n(C)c3ccccc3c21
inactive: growth inhibition [1] -12.6% | growth inhibition [2] 3.59% | viability increase [3] -2.84% | viability [4] 84.3% | viability [5] 87.4% | inhibition [6] 1.21% | RAM network inhibition [7] 7.72%

Cc1csc(=N)n1-c1ccc(Cl)cc1
inactive: growth inhibition [1] -6.4% | growth inhibition [2] -7.49% | viability increase [3] 0.86% | viability [4] 82.5% | viability [5] 80.7% | inhibition [6] 1.35% | RAM network inhibition [7] 9.58%

O=C(COC(=O)c1ccc(S(=O)(=O)NCc2ccco2)cc1)Nc1ccccc1OC(F)F
inactive: growth inhibition [1] -8.88% | growth inhibition [2] -12.5% | viability increase [3] -2.64% | viability [4] 93.5% | viability [5] 93.7% | inhibition [6] 1.43% | RAM network inhibition [7] 7.18%

O=C(Nc1ccc(N2CCOCC2)cc1)NC1CCCCC1
inactive: growth inhibition [1] -0.89% | growth inhibition [2] 1.07% | viability increase [3] -1.27% | viability [4] 103% | viability [5] 101% | inhibition [6] -0.22% | RAM network inhibition [7] 9.28%

Cc1c(C(=O)NCc2ccccc2)oc2ccc(S(=O)(=O)N3CCCC3)cc12
inactive: growth inhibition [1] -11.4% | growth inhibition [2] 3.53% | viability increase [3] -2.64% | viability [4] 97% | viability [5] 93.1% | inhibition [6] 1.49% | RAM network inhibition [7] 2.93%

O=C(O)c1cc(-c2ccc(Cl)cc2)n[nH]1
inactive: growth inhibition [1] -6.99% | growth inhibition [2] 0.335% | viability increase [3] -0.39% | viability [4] 100% | viability [5] 96% | inhibition [6] 0.27% | RAM network inhibition [7] 0.61%

O=C(CS(=O)(=O)c1cn(Cc2ccccc2Cl)c2ccccc12)N1CCOCC1
inactive: growth inhibition [1] -3.44% | growth inhibition [2] 2.78% | viability increase [3] -4.39% | viability [4] 79% | viability [5] 76% | inhibition [6] 3.23% | RAM network inhibition [7] 5.08%

Cn1c(=O)c2c(nc(-n3ccnc3)n2Cc2ccc(Cl)cc2Cl)n(C)c1=O
inactive: growth inhibition [1] -10.2% | growth inhibition [2] -2.64% | viability increase [3] -4.31% | viability [4] 89.2% | viability [5] 80.4% | inhibition [6] 1.17% | RAM network inhibition [7] 5.62%

CCOC(=O)C1CCCN(C(=O)c2cc3c(=O)n(C)c4ccccc4c3n2C)C1 (stereo not drawn)
inactive: growth inhibition [1] -1.98% | growth inhibition [2] 0.3% | viability increase [3] -3.5% | viability [4] 94.2% | viability [5] 92.7% | inhibition [6] 0.67% | RAM network inhibition [7] -0.46%

COc1ccc(-c2nc(-c3ccc(Br)o3)no2)cc1OC
inactive: growth inhibition [1] -7.45% | growth inhibition [2] -17.9% | viability increase [3] -0.69% | viability [4] 86.3% | viability [5] 78.6% | inhibition [6] 0.88% | RAM network inhibition [7] 2.25%

CCOC(=O)Cn1c(=O)oc2cc(S(=O)(=O)N3CCc4ccccc43)ccc21
inactive: growth inhibition [1] -6.21% | growth inhibition [2] 1.04% | viability increase [3] -1.01% | viability [4] 91.8% | viability [5] 93.8% | inhibition [6] -0.605% | RAM network inhibition [7] 2.93%

CC(=O)Oc1ccc(C(=O)Nc2nccs2)cc1
inactive: growth inhibition [1] -7.33% | growth inhibition [2] -14.7% | viability increase [3] -4.75% | viability [4] 88.2% | viability [5] 80.3% | inhibition [6] 3.5% | RAM network inhibition [7] 0.1%

CCOC(=O)c1cccc(NC(=O)C2CCC(CNc3c(N4CCOCC4)c(=O)c3=O)CC2)c1 (stereo not drawn)
inactive: growth inhibition [1] -7.33% | growth inhibition [2] -13.8% | viability increase [3] -2.63% | viability [4] 83.7% | viability [5] 82.4% | inhibition [6] 0.325% | RAM network inhibition [7] 1.31%

COCCn1c(=NC(=O)CSC(C)=O)sc2cc(OC)ccc21
inactive: growth inhibition [1] -27.6% | growth inhibition [2] 18.1% | viability increase [3] -6.74% | viability [4] 88% | viability [5] 83.8% | inhibition [6] 0.53% | RAM network inhibition [7] 0.96%

COc1ccc(NC(C)=O)c2nc(C)c(C)nc12
inactive: growth inhibition [1] 7.39% | growth inhibition [2] -2.71% | viability increase [3] -3.32% | viability [4] 98% | viability [5] 93.9% | inhibition [6] 1.17% | RAM network inhibition [7] 1.29%
